Tests used:
4T1 tumors = assay: In vivo photosensitizing; design: species or system BALB/c mice; settings: 10 mice/group
Outline: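 BALB/c mice received 1 × 10⁶ 4T1 cells s.c. in 50 μL PBS at the right shoulder. Treatment began at a mean tumor volume of 62.5 mm³ (50–70). Test compound given i.v. Unanesthetized, restrained mice were irradiated at 665 nm (1 cm² spot, 135 J/cm², 75 mW/cm²). Mice were checked daily for regrowth; volume = (L × W²)/2; mice euthanized at 400 mm³.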

4T1 cells = assay: In vitro cell uptake by flow cytometry; type: cell-based, Mouse; settings: 4T1, 2 h post incubation
[1] = test system: 4T1 cells (αvβ3 positive); assay: In vitro photosensitizing; type: cell-based, Mouse; settings: 4T1, 2 h incubation, 665 nm light 0-2 J/cm2, MTT 48 h later
Outline: (§1)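 Cells kept at 37°C in 5% CO₂ in medium with 10% FBS (4T1: RPMI-1640; A431: DMEM high glucose). Plated at 3000 cells/well and allowed to attach for 3 h. Test compound added at variable concentrations for 2 h in the dark, then replaced with drug-free medium. Irradiated with a 665 nm dye laser at 3.2 mW/cm². After 48 h in the dark: MTT for 4 h, DMSO, A570. Survival given as % of dark control; mean of 3 experiments, 6 wells each, SD.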

[2] = test system: A431 cells (αvβ3 negative); assay: In vitro photosensitizing; type: cell-based, Human; settings: A431, 2 h incubation, 665 nm light 0-2 J/cm2, MTT 48 h later
Outline: as §1

U87 cells = assay: In vitro cell uptake by flow cytometry; type: cell-based, Human
Solubility in solvents = type: physicochemical
[3] = 0.25 μmol/kg, light at 24 h post injection

| Substance | tumor cure at day 60 (4T1 tumors; [3]) | tumor cure at day 60 (4T1 tumors; 0.47 μmol/kg, light at 4 h post injection) | mice tumor-free on day 60 (4T1 tumors; light at 24 h post injection, Figure 7B) | cell uptake compared with HPPH (4T1 cells) | in vitro PDT efficacy among HPPH and conjugates 7, 8, 10 [1] | in vitro phototoxicity compared to HPPH [2] | cell uptake among conjugates 7, 8 and 10 (U87 cells; U87, 400 nM and 800 nM, 2 h and 4 h post-incubation, flow cytometry) | cell uptake at 4 h versus 2 h incubation (U87 cells; U87, Figure S10) | mice tumor-free on day 60 (4T1 tumors; light at 2 h post injection, Figure 7A) | dissolution in common polar solvents (Solubility in solvents) | solubility in DMSO (Solubility in solvents) |
| --- | --- | --- | --- | --- | --- | --- | --- | --- | --- | --- | --- |
| 3-(1′-hexyloxyethyl)-3-devinylpyropheophorbide-a [HPPH] | did not produce any cures | no cures | 4/10 | – | – | – | – | – | – | – | – |
| 3-devinyl-3-{1′-(hexyloxy)ethyl}pyropheophorbide-a–cyclo(RGDfK) conjugate [conjugate 7] | did not produce any cures | – | – | comparable | most effective | less effective | highest uptake | significantly more at 4h | 8/10 | – | – |
| HPPH–cyclo(RGDfK) conjugate [conjugate 8] | – | – | – | – | – | – | – | – | – | unsuccessful | partly soluble |

From article PMC3148296 (Molecular pharmaceutics, 2011)
